Laboratory results taken from ChEMBL document CHEMBL1125363, “Novel piperidine sigma receptor ligands as potential antipsychotic drugs” (J Med Chem, 1992).

Assays:
[1] = biological target: Sigma non-opioid intracellular receptor 1 (Mus musculus, UniProt O55242); assay: In vitro binding affinity for the mouse sigma opioid receptor
[2] = biological target: Serotonin 2 (5-HT2) receptor (Mus musculus, UniProt Q02152+P34968+P35363); assay: In vitro binding affinity for serotonin 5-hydroxytryptamine (5-HT) 2 receptors; type: protein assay
Mus musculus = species: Mus musculus; assay: Oral potency tested by using anti-mescaline test; type: functional
Outline: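 Mice; mescaline was given to evoke hallucinogen-type behaviour, and the test compound was dosed orally to antagonise it. Potency is the ED50 in mg/kg po. Some ED50s are the average of three measurements.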

D(2) dopamine receptor = D(2) dopamine receptor (Mus musculus, UniProt P61168); assay: In vitro binding affinity towards dopamine receptor D2
D(2) dopamine receptor, sequence (P61168 whole entry): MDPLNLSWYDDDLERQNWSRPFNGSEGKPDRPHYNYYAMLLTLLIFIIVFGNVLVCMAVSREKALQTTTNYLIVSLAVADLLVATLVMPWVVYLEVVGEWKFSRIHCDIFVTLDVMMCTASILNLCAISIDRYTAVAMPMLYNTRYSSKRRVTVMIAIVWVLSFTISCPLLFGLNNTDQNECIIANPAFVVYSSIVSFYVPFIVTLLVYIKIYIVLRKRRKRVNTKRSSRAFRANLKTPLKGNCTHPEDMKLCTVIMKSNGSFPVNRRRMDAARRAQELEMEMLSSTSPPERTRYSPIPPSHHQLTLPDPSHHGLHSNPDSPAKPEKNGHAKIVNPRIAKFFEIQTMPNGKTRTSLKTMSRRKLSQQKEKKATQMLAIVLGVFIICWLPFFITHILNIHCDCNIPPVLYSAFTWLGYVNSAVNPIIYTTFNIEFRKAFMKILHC

Sigma non-opioid intracellular receptor 1, sequence (O55242 whole entry): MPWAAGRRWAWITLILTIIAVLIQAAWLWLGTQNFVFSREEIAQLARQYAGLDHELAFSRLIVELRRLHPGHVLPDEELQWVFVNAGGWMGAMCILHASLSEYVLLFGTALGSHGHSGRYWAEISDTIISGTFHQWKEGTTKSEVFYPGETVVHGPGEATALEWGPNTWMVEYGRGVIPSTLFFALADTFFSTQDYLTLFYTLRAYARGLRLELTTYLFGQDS

Row | Ki [1] [nM] | Ki [2] [nM] | IC50 (D(2) dopamine receptor) [nM] | Compound | ED50 (Mus musculus) [mg/kg]
1 | 4 | 313 | 6070 | COc1ccc(C(=O)CC2CCN(Cc3ccccc3)CC2)cc1 | > 30
2 | 10 | > 1000 | 4670 | O.O=C(CC1CCN(Cc2ccccc2)CC1)c1ccc(C(F)(F)F)cc1 | > 10
3 | 218 |  | 7220 | COc1ccc(-c2ccc(OCC3CCN(CC4CC4)CC3)cc2)cc1 | 
4 | 7 | 31 | 2750 | Fc1ccc(OCC2CCN(Cc3ccncc3)CC2)cc1.O | 1.1
5 | 31 | 438 | > 10000 | O.O=C(CC1CCN(Cc2ccccc2)CC1)c1ccc(CO)cc1 | > 30
6 | 40 | 17 |  | O=C(CCCN1CCC(C(=O)Cc2ccc(F)cc2)CC1)c1ccc(F)cc1 | 1.9
7 | 37 |  | 3340 | O=C(CC1CCCCN1Cc1ccccc1)c1ccc(F)cc1.O=C(O)/C=C\C(=O)O (stereo unspecified) | 4.3
8 | 10 | > 100 | 7630 | CSc1ccc(C(O)CC2CCN(Cc3ccccc3)CC2)cc1 (stereo unspecified) | > 30
9 | 2 | 15 | 179 | CC1(CN2CCC(COc3ccc(F)cc3)CC2)CC1(Cl)Cl.O=C(O)/C=C/C(=O)O (stereo unspecified) | < 10
10 | 7 | 101 | 806 | O.OC(CC1CCN(CCc2ccccc2)CC1)c1ccc(F)cc1 (stereo unspecified) | < 10
11 | 11 | 65 | 900 | OC(Cc1ccc(F)cc1)C1CCN(CCCCc2ccccc2)CC1 (stereo unspecified) | 18
12 | 7 | 41 | 1700 | O.OC(Cc1ccc(F)cc1)C1CCN(CCCc2ccccc2)CC1 (stereo unspecified) | 
13 | 98 |  | > 10000 | CC(O)c1ccc(OCC2CCN(CC3CC3)CC2)cc1 (stereo unspecified) | 
14 | 17 |  | 185 | O=C(CC1CCCN(CC2CC2)C1)c1ccc(F)cc1 (stereo unspecified) | 1.3
15 | 14 |  | 34 | O=C(CC1CCCN(Cc2ccccc2)C1)c1ccc(F)cc1 (stereo unspecified) | 1.1
16 | 8 | 208 | 715 | CSc1ccc(C(=O)CC2CCN(Cc3ccccc3)CC2)cc1 | > 30
17 | 9 | 3.3 | 10 | O=C(CC1CCN(CCc2ccc(C(F)(F)F)cc2)CC1)c1ccc(F)cc1 | < 10
18 | 8 | 38 | 1070 | Fc1ccc(CN2CCC(COc3ccc(F)cc3)CC2)cc1 | 5.9
19 | 4 | 24 | 560 | Fc1ccc(COCC2CCN(CCc3ccccc3)CC2)cc1.O=C(O)/C=C\C(=O)O | 15
20 | 5 | 24 | 945 | CC1CC1CN1CCC(COc2ccc(F)cc2)CC1.O=C(O)/C=C\C(=O)O (stereo unspecified) | > 10
21 | 3 | 55 | > 10000 | COc1ccc(OCC2CCN(Cc3ccccc3)CC2)cc1 | > 30
22 | 146 |  | > 10000 | Nc1ccc(C(=O)CC2CCN(CC3CC3)CC2)cc1.O | 10

Row | Ki [1] [nM] | Ki [2] [nM] | IC50 (D(2) dopamine receptor) [nM] | Compound | ED50 (Mus musculus) [mg/kg]
23 | 155 |  | > 10000 | OC(CC1CCN(CCC2CC2)CC1)c1ccc(F)cc1 (stereo unspecified) | 
24 | 31 | > 100 | 3330 | O.OC(CC1CCN(Cc2ccccc2)CC1)c1ccc2ccccc2c1 (stereo unspecified) | > 10
25 | 28 | 745 | > 10000 | O=S(=O)(CC1CCN(CCC2CC2)CC1)c1ccc(F)cc1 | 6.4
26 | 50 | > 100 | 4850 | O.c1ccc2c(OCC3CCN(CC4CC4)CC3)ccnc2c1 | 19.2
27 | 2 | 350 | 1930 | FC(F)(F)c1ccc(OCC2CCN(Cc3ccccc3)CC2)cc1 | 6
28 | 3 | 6 | 195 | O=C(CC1CCN(Cc2ccc(C(F)(F)F)cc2)CC1)c1ccc(F)cc1 | 1.8
29 | 175 |  | > 10000 | c1cc(OCC2CCN(CC3CC3)CC2)ccn1 | 
30 | 7 | 53 | 3170 | c1ccc(OCC2CCN(CC3CC3)CC2)cc1 | 30
31 | 5 | 8.4 | 14 | O=C(CC1CCN(CCc2ccc(Cl)cc2)CC1)c1ccc(F)cc1 | 1.8
32 | 3 | 316 | 1100 | O=C(Cc1ccc(F)cc1)CC1CCN(Cc2ccccc2)CC1.O=C(O)/C=C\C(=O)O | > 30
33 | 53 | 204 | > 10000 | C[S+]([O-])c1ccc(C(=O)CC2CCN(Cc3ccccc3)CC2)cc1.O (stereo unspecified) | > 30
34 | 7 | 10 | 57 | O=C(CC1CCN(CCc2ccc(F)cc2)CC1)c1ccc(F)cc1 | 0.13
35 | 24 | 584 | > 10000 | c1ccc(Oc2ccc(OCC3CCN(CC4CC4)CC3)cc2)cc1 | > 30
36 | 18 | 116 | > 10000 | CS(=O)(=O)c1ccc(C(=O)CC2CCN(Cc3ccccc3)CC2)cc1 | > 30
37 | 30 |  | 1340 | COc1ccc(CN2CCC(COc3ccc(F)cc3)CC2)cc1.O.O=C(O)/C=C\C(=O)O | 6.5
38 | 11 | 1323 | > 10000 | O.OC(CC1CCN(Cc2ccccc2)CC1)c1ccco1 (stereo unspecified) | > 30
39 | 18 | > 1000 | 1340 | O.O=C(CC1CCN(Cc2ccccc2)CC1)c1ccc(O)cc1 | > 30
40 | 33 | > 100 | 3010 | O=C(CC1CCN(Cc2ccccc2)CC1)c1ccc(-c2ccccc2)cc1 | 30
41 | 9 | > 1000 | 539 | CC(=O)c1ccc(OCC2CCN(CC3CC3)CC2)cc1 | > 30
42 | 310 |  | > 10000 | [O-][S+](CC1CCN(CCC2CC2)CC1)c1ccc(F)cc1 (stereo unspecified) | 
43 | > 10000 |  |  | CN(C)S(=O)(=O)c1ccc(OCC2CCN(CC3CC3)CC2)cc1 | 
44 | 6 | 173 | 1020 | O.c1ccc(CN2CCC(COc3ccc4ccccc4c3)CC2)cc1 | > 30

Row | Ki [1] [nM] | Ki [2] [nM] | IC50 (D(2) dopamine receptor) [nM] | Compound | ED50 (Mus musculus) [mg/kg]
45 | 3 | 290 | 4560 | O.O=C(Cc1ccc(F)cc1)C1CCN(Cc2ccccc2)CC1.O=C(O)/C=C\C(=O)O | 18
46 | 2 | 41 | 2840 | Cl.Fc1ccc(OCC2CCN(CC3CC3)CC2)cc1F | 4.5
47 | 347 |  | 4440 | c1cnc(OCC2CCN(CC3CC3)CC2)nc1 | 
48 | 44 | 1378 | 4670 | Cl.c1ccc(OCC2CCN(CC3CC3)CC2)nc1 | > 30
49 | 4 | 32 | 111 | Cl.Clc1ccc(OCC2CCN(CC3CC3)CC2)c(Cl)c1 | 2.9
50 | 5 | 272 | 4390 | Cl.O=[N+]([O-])c1ccc(OCC2CCN(Cc3ccccc3)CC2)cc1 | 14
51 | 4 | < 100 | 114 | Cl.Fc1ccc(OCCC2CCN(Cc3ccccc3)CC2)cc1.O | 16
52 | 50 | 8706 | > 10000 | COc1cc(OCC2CCN(CC3CC3)CC2)cc(OC)c1OC.Cl | > 30
53 | 3 | 127 | 3350 | Cl.Fc1ccc(COCC2CCN(CC3CCCCC3)CC2)cc1 | > 10
54 | 33 | 559 | > 10000 | Br.CN(C)c1ccc(C(=O)CC2CCN(CC3CC3)CC2)cc1.O | 30
55 | 6 | > 100 | > 10000 | Cl.OC(CC1CCN(Cc2ccccc2)CC1)c1ccc(C(F)(F)F)cc1 (stereo unspecified) | > 30
56 | 8 | 87 | 1650 | Cl.Clc1ccc(OCC2CCN(CC3CC3)CC2)cc1Cl | 3.3
57 | 7 | 500 | 3130 | Cl.Oc1ccc(CN2CCC(COCc3ccc(F)cc3)CC2)cc1 | > 10
58 | 18 | 1603 | 8300 | Cl.OC(Cc1ccccc1)C1CCN(Cc2ccccc2)CC1 (stereo unspecified) | < 10
59 | 27 | < 100 | 773 | Cl.Fc1ccc(COCC2CCN(Cc3ccc(OCc4ccccc4)cc3)CC2)cc1 | < 30
60 | 7 | 114 | 1980 | CSc1ccc(OCC2CCN(CC3CC3)CC2)cc1.Cl | > 30
61 | 304 |  | > 10000 | Fc1ccc(COCC2CCN(CCCc3ccccc3)CC2)cc1 | 
62 | 33 | > 10000 | > 10000 | CCNc1ccc(OCC2CCN(CC3CC3)CC2)cc1.Cl.O | > 30
63 | 8 | > 1000 | 1570 | Br.CC(C)(C)c1ccc(C(=O)CC2CCN(CC3CC3)CC2)cc1.O | > 30
64 | 18 | > 100 | > 10000 | COc1ccc(OCC2CCN(CC3CC3)CC2)cc1.Cl.O | > 30
65 | 7 | 313 | 1980 | COC(=O)c1ccc(CN2CCC(COCc3ccc(F)cc3)CC2)cc1.Cl | > 10
